Experimental data: ChEMBL document CHEMBL1140821, “Novel indole-3-sulfonamides as potent HIV non-nucleoside reverse transcriptase inhibitors (NNRTIs)” (Bioorg Med Chem Lett, 2008)

Assays:
[1] = Inhibition of HIV NL43 recombinant reverse transcriptase by scintillation proximity assay; set-up: species or system Human immunodeficiency virus
How it was run: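 Purified recombinant wild-type RT (NL_43) polymerase activity measured as 3H-dNTP incorporation, using a 500 nt heteropolymeric RNA template with biotinylated DNA primer. Read by scintillation proximity assay.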

[2] = target: Human immunodeficiency virus type 1 reverse transcriptase (Human immunodeficiency virus 1, UniProt Q72547, K103N); assay: Inhibition of HIV NL43 recombinant reverse transcriptase K103N mutant by scintillation proximity assay
[3] = system: Human immunodeficiency virus; assay: Antiviral activity against HIV 3B in MT4 cells assessed as inhibition of replication after 3 days in presence of 10% fetal bovine serum; assay type: functional; conditions: Human immunodeficiency virus 1, 3B, MT4, 72 h; read-out: CIC95
How it was run: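 MT4 cells infected overnight with wild-type H9IIIB virus (moi 0.01) without compound, washed, then cultured 3 days across a compound concentration range in 10% FBS. Replication read as p24 in culture supernatants. CIC95 = lowest concentration inhibiting replication by ≥95%.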

[4] = target: Human immunodeficiency virus type 1 reverse transcriptase (Human immunodeficiency virus 1, UniProt Q72547, Y181C); assay: Inhibition of HIV HXB2 recombinant reverse transcriptase Y181C mutant by scintillation proximity assay

Row | Structure (SMILES) | IC50 [1] [µM] | IC50 [2] [µM] | IC95 [3] [µM] | IC50 [4] [µM]
1 | O=C(NCc1c(F)cccc1Cl)c1[nH]c2ccc(Br)cc2c1S(=O)(=O)N1CCCC1 | 0.0038 | 0.02 | 0.025 | 0.016
2 | O=C(NCc1ccccc1O)c1[nH]c2ccc(Br)cc2c1S(=O)(=O)N1CCCC1 | 0.0024 | 0.031 | 0.023 | 0.0094
3 | O=C(NCc1ccn[nH]1)c1[nH]c2ccc(Br)cc2c1S(=O)(=O)N1CCCC1 | 0.0025 | 0.26 | < 0.0078 | 0.829
4 | O=C(NCc1ccncc1)c1[nH]c2ccc(Br)cc2c1S(=O)(=O)N1CCCC1 | 0.014 | 0.17 | < 0.0078 | 0.0063
5 | O=C(NCc1cncs1)c1[nH]c2ccc(Br)cc2c1S(=O)(=O)N1CCCC1 | 0.0062 | 0.093 | 0.016 | 0.006
6 | Cc1cnc(-c2[nH]c3ccc(Br)cc3c2S(=O)(=O)N2CCCC2)[nH]1 | 0.0031 | 0.042 | < 0.0078 | 0.025
7 | CCC(O)c1cnc(-c2[nH]c3ccc(Br)cc3c2S(=O)(=O)N2CCCC2)[nH]1 (centres undefined) | 0.0088 | 0.062 | 0.05 | 2.6
8 | N#Cc1ccc2[nH]c(C(N)=O)c(S(=O)(=O)N3CCCC3)c2c1 | 0.0091 | 2.3 | 0.016 | > 10
9 | NC(=O)c1[nH]c2ccc(-c3cccnc3)cc2c1S(=O)(=O)N1CCCC1 | 2.2 | – | 0.31 | –
10 | CCC(OC)c1cnc(-c2[nH]c3ccc(Br)cc3c2S(=O)(=O)N2CCCC2)[nH]1 (centres undefined) | 0.016 | 0.11 | 0.1 | 0.24
11 | O=S(=O)(c1c(-c2ncc(-c3ccccc3)[nH]2)[nH]c2ccc(Br)cc12)N1CCCC1 | 0.011 | 0.15 | 0.067 | > 9.1
12 | O=S(=O)(c1c(-c2nc3ccccc3[nH]2)[nH]c2ccc(Br)cc12)N1CCCC1 | 0.0069 | 0.28 | 0.078 | 0.038
13 | COc1ccc2nc(-c3[nH]c4ccc(Br)cc4c3S(=O)(=O)N3CCCC3)[nH]c2c1 | 0.045 | 0.15 | 0.4 | 5.1
14 | O=S(=O)(c1c(-c2nc3ccc(F)cc3[nH]2)[nH]c2ccc(Br)cc12)N1CCCC1 | 0.015 | 0.22 | 0.28 | 5.3
15 | Cc1cnc(-c2[nH]c3ccc(Cl)cc3c2S(=O)(=O)c2ccccc2)[nH]1 | 0.005 | – | 0.012 | –
16 | NC(=O)c1[nH]c2ccc(Br)cc2c1S(=O)(=O)NC1CCCCC1 | 0.014 | – | 0.125 | –
17 | NC(=O)c1[nH]c2ccc(Br)cc2c1S(=O)(=O)N1CCCC1 | – | 10 | < 0.0078 | 0.12

Row | Structure (SMILES) | IC50 [1] [µM] | IC50 [2] [µM] | IC95 [3] [µM] | IC50 [4] [µM]
18 | NC(=O)c1[nH]c2ccc(Br)cc2c1S(=O)(=O)N1CCCCC1 | 0.0057 | – | 0.016 | –
19 | NC(=O)c1[nH]c2ccc(C3CC3)cc2c1S(=O)(=O)N1CCCC1 | 0.94 | – | 0.16 | –
20 | NC(=O)c1[nH]c2ccc(Br)cc2c1S(=O)(=O)N1CCC(F)(F)CC1 | 0.0045 | – | 0.41 | –
21 | CCCNS(=O)(=O)c1c(C(N)=O)[nH]c2ccc(Br)cc12 | 0.019 | – | 0.16 | –
22 | NC(=O)c1[nH]c2ccc(Br)cc2c1S(=O)(=O)NC1CCCC1 | 0.018 | – | 0.125 | –
23 | O=C(NCCO)c1[nH]c2ccc(Br)cc2c1S(=O)(=O)N1CCCC1 | 0.015 | 2.8 | 0.625 | 0.0069
24 | O=S(=O)(c1c(-c2nc3cccnc3[nH]2)[nH]c2ccc(Br)cc12)N1CCCC1 | 0.04 | 0.37 | 0.082 | 5
25 | NC(=O)c1[nH]c2ccc(Br)cc2c1S(=O)(=O)NC1CCC1 | 0.0005 | – | 0.125 | –
26 | O=S(=O)(c1c(-c2nc3cccc(O)c3[nH]2)[nH]c2ccc(Br)cc12)N1CCCC1 | 0.01 | 0.048 | 0.082 | 0.81
27 | NC(=O)c1[nH]c2ccc(C#CC3CC3)cc2c1S(=O)(=O)N1CCCC1 | 0.43 | – | 0.63 | –
28 | NC(=O)c1[nH]c2ccc(Cc3ccc(Cl)cn3)cc2c1S(=O)(=O)N1CCCC1 | 0.059 | 8.2 | – | > 10
29 | NC(=O)c1[nH]c2ccc(Br)cc2c1S(=O)(=O)NC1CCC(F)(F)C1 (centres undefined) | 0.0002 | – | 0.14 | –
30 | NC(=O)c1[nH]c2ccc(Cl)cc2c1S(=O)(=O)N1CCCC1 | 0.0039 | 1.96 | < 0.0078 | 0.048
31 | O=C(NCc1nccs1)c1[nH]c2ccc(Br)cc2c1S(=O)(=O)N1CCCC1 | 0.0028 | 0.28 | < 0.0078 | 0.2
32 | O=C(NCc1ccnc2ccccc12)c1[nH]c2ccc(Br)cc2c1S(=O)(=O)N1CCCC1 | 0.0031 | 0.025 | 0.082 | 0.063
33 | NC(=O)c1[nH]c2ccc(-c3ccccc3)cc2c1S(=O)(=O)N1CCCC1 | 0.55 | – | 1.3 | –
34 | NC(=O)c1[nH]c2ccc(Cl)cc2c1S(=O)(=O)c1ccccc1 [L-737126] | 0.003 | 0.116 | – | 0.071
